Source: ChEMBL document CHEMBL4190338, “1-Benzyl-3-aryl-2-thiohydantoin Derivatives as New Anti-Trypanosoma brucei Agents: SAR and in Vivo Efficacy” (ACS Med Chem Lett, 2017)
Converted amounts (≈) assume the structure as drawn.

Assays:
[1] = system: Trypanosoma brucei brucei; assay: Antitrypanosomal activity against Trypanosoma brucei brucei BF427 measured after 48 hrs by Alamar blue assay; assay type: functional, organism-based; conditions: BF427, 48 h
How it was run: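 Bloodstream T. brucei BF427 cultured in HMI-9 medium. Exposed to serial 3-fold compound dilutions in triplicate, read with Alamar Blue at 48 h. Pentamidine isethionate control in every assay.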

[2] = Cytotoxicity against human CRL8155 cells assessed as growth inhibition after 48 hrs by Alamar blue assay; assay type: cell-based
How it was run: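 Serial 3-fold dilutions in quadruplicate, 48 h, AlamarBlue read-out. Inhibition relative to untreated cells after subtracting a 50 µM quinacrine background. EC50 by nonlinear regression.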

[3] = system: Trypanosoma brucei rhodesiense; assay: Antitrypanosomal activity against trypomastigote form of Trypanosoma brucei rhodesiense STIB900 infected in mouse assessed as cure rate at 50 mg/kg administered via oral gavage bid from day 2 to 5 post infection measured 3 times per week for first month and weekly up to 60 days by microscopic method relative to control; assay type: functional
Mus musculus [4] = assay: AUC in mouse at 50 mg/kg, po administered as single dose measured 24 hrs post dose by liquid chromatography/tandem mass spectrometric analysis; assay type: ADME, organism-based; conditions: in vivo
How it was run: (§1)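 Single oral dose of 50 mg/kg to mice in Phosal 53 MCT (60%)/PEG400 (30%)/ethanol (10%). Tail blood collected at 0.5, 1, 2, 4, 6, 8 and 24 h post dose and spotted onto DMPK cards. Punched dried blood spot disks extracted with acetonitrile, quantified by LC-MS/MS.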

[5] = Protein binding in Swiss Webster mouse plasma at 2 uM after 8 hrs by microdialysis based liquid chromatography/tandem mass spectrometric analysis; assay type: ADME, cell-free
How it was run: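 Compound at 2 µM in 50% pooled female Swiss Webster mouse plasma (lithium heparin) with 10X PBS, dialysed against blank 10X PBS in triplicate chambers of a microdialysis device. Incubation at 37 °C, 5% CO2 overnight or ≥8 h with shaking. Centrifuged 3000 rcf 15 min; supernatants concentrated, LC-MS/MS. Propranolol control.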

[6] = Ratio of drug level in mouse brain to plasma at 5 mg/kg, ip administered as single dose measured 1 hr post dose by liquid chromatography/tandem mass spectrometric analysis; assay type: ADME, organism-based
How it was run: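 Single IP injection of 5 mg/kg in 5% DMSO/7% Tween80/3% EtOH in 0.9% saline. At 1 h, plasma and brains collected; brains homogenized in water. Vehicle-injected mice (n=3) supplied matrix for standard curves. LC-MS/MS quantitation, with brain levels corrected for 3% v/w residual blood.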

Cytochrome P450 3A4 = Cytochrome P450 3A4 (Homo sapiens, UniProt P08684); assay: Inhibition of CYP3A4 (unknown origin); assay type: ADME
[7] = Solubility in phosphate buffered saline at pH 7.4 at 50 uM incubated overnight by liquid chromatography/tandem mass spectrometric analysis; assay type: physicochemical; conditions: buffer, pH 7.4, 50 µM
How it was run: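 Compound at 50 µM in 1X PBS adjusted to pH 7.4, shaken overnight at 37 °C, then centrifuged 13500 rpm for 15 min at room temperature. Duplicate supernatant aliquots analysed by LC-MS/MS.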

Mus musculus [8] = assay: Cmax in mouse at 50 mg/kg, po administered as single dose measured 24 hrs post dose by liquid chromatography/tandem mass spectrometric analysis; assay type: ADME, organism-based; set-up: dose 50 mg/kg, route oral; conditions: in vivo; how it was run: as §1

Sequence of Cytochrome P450 3A4 (P08684 whole entry): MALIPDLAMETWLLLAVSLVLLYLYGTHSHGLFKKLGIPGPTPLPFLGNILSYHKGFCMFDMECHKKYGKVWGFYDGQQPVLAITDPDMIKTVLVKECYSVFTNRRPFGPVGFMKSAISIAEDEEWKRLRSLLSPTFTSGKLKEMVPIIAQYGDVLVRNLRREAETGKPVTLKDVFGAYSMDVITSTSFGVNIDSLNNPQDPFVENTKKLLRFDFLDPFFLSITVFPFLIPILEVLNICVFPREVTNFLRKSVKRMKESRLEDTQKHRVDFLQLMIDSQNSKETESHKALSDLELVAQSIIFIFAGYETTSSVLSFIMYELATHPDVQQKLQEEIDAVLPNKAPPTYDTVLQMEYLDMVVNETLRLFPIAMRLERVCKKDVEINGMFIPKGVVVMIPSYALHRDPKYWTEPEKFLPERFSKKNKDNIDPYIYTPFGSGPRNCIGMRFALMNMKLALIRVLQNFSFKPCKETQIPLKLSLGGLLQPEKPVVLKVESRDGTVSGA

SMILES	EC50 [1]	CC50 [2]	further results
O=C1CN(Cc2ccccc2)C(=S)N1c1ccc(O)cc1	> 10000 nM	–	–
O=C1CN(Cc2ccc(F)cc2F)C(=S)N1c1ccc(N2CCCC2)c(Cl)c1	10 nM	> 50000 nM	–
COc1ccc(N2C(=O)CN(Cc3ccc(F)cc3)C2=S)cc1OC	49 nM	> 50000 nM	–
COc1cc(N2C(=O)CN(Cc3ccccc3)C2=S)ccc1N(C)C	13 nM	–	–
CC(C)c1ccc(N2C(=O)CN(Cc3ccccc3)C2=S)cc1	> 10000 nM	–	–
O=C1CN(Cc2ccc(F)cc2Cl)C(=S)N1c1ccc(N2CCCC2)c(Cl)c1	9 nM	> 50000 nM	–
COc1ccc(N2C(=O)CN(Cc3ccc(F)cc3F)C2=S)cc1OC	33 nM	> 50000 nM	–
O=C1CN(Cc2ccccc2)C(=S)N1c1ccc(F)c(Cl)c1	> 10000 nM	–	–
COc1ccc(N2C(=O)CN(Cc3ccccc3)C2=S)cc1OC	161 nM	–	–
COc1cc(F)ccc1CN1CC(=O)N(c2ccc(N(C)C)c(OC)c2)C1=S	11 nM	39600 nM	–
COc1cc(N2C(=O)CN(Cc3ccc(F)cc3F)C2=S)ccc1N(C)C	6 nM	> 50000 nM	–
COc1ccc(N2C(=O)CN(Cc3ccc(F)cc3F)C2=S)cc1Cl	63 nM	–	–
COc1cc(N2C(=O)CN(Cc3ccc(F)c(F)c3)C2=S)ccc1N(C)C	28 nM	> 50000 nM	–
COc1ccc(N2C(=O)CN(Cc3ccc(F)cc3Cl)C2=S)cc1OC	14 nM	36800 nM	–
COc1cc(F)ccc1CN1CC(=O)N(c2ccc(OC)c(OC)c2)C1=S	107 nM	> 50000 nM	–
CN(C)c1ccc(N2C(=O)CN(Cc3ccc(F)cc3F)C2=S)cc1F	28 nM	> 50000 nM	–
CN(C)c1ccc(N2C(=O)CN(Cc3ccc(F)cc3Cl)C2=S)cc1F	15 nM	> 50000 nM	–
O=C1CN(Cc2ccc(F)cc2)C(=S)N1c1ccc(N2CCCC2)c(Cl)c1	27 nM	> 50000 nM	–
COc1ccc(N2C(=O)CN(Cc3ccc(F)c(F)c3)C2=S)cc1Cl	313 nM	–	–
CCN(CC)CCCC(C)Nc1c2ccc(Cl)cc2nc2ccc(OC)cc12 (stereo not given) [QUINACRINE]	–	2340 nM	–
COc1ccc(CN2CC(=O)N(c3ccc(OC)c(Cl)c3)C2=S)cc1	> 20000 nM	–	–
O=C1CN(Cc2ccccc2)C(=S)N1c1cc(C(F)(F)F)cc(C(F)(F)F)c1	> 10000 nM	–	–
N=C(N)c1ccc(OCCCCCOc2ccc(C(=N)N)cc2)cc1	1.15 nM	–	–

SMILES	EC50 [1]	CC50 [2]	further results
COc1ccc(N2C(=O)CN(Cc3ccc(C(F)(F)F)cc3)C2=S)cc1Cl	> 20000 nM	–	–
COC(=O)c1ccc(CN2CC(=O)N(c3ccc(OC)c(Cl)c3)C2=S)cc1	> 20000 nM	–	–
COc1ccc(N2C(=O)CN(Cc3ccc(C)cc3)C2=S)cc1Cl	1550 nM	–	–
COc1cc(F)ccc1CN1CC(=O)N(c2ccc(N(C)C)c(Cl)c2)C1=S	11 nM	12600 nM	–
COc1ccc(Cl)cc1N1C(=O)CN(Cc2ccccc2)C1=S	> 10000 nM	–	–
CC(=O)c1ccc(N2C(=O)CN(Cc3ccccc3)C2=S)cc1	> 10000 nM	–	–
COc1cc(N2C(=O)CN(Cc3ccc(F)cc3Cl)C2=S)ccc1N(C)C	1.9 to 2 nM	> 50000 nM	Activity [3]: 100%; AUC (Mus musculus [4]): 750 µmol·min/L; PPB [5]: 96.3%; BPR [6]: 1.68; IC50 (Cytochrome P450 3A4): 7760 nM; solubility [7]: 4.1 µM (≈ 1.67 µg/mL); Cmax (Mus musculus [8]): 2500 nM
COc1cc(N2C(=O)CN(Cc3ccccc3)C2=S)cc(OC)c1OC	> 10000 nM	–	–
O=C(O)c1ccc(N2C(=O)CN(Cc3ccccc3)C2=S)cc1	> 10000 nM	–	–
COc1ccc(N2C(=O)CN(Cc3cccnc3)C2=S)cc1Cl	3000 nM	–	–
CN(C)c1ccc(N2C(=O)CN(Cc3ccccc3)C2=S)cc1F	125 nM	–	–
O=C1CN(Cc2ccccc2)C(=S)N1c1ccc(Cl)cc1	> 10000 nM	–	–
COc1cc(N2C(=O)CN(Cc3ccc(F)cc3[N+](=O)[O-])C2=S)ccc1N(C)C	44 nM	> 50000 nM	–
COc1ccc(N2C(=O)CN(Cc3ccc(Cl)cc3)C2=S)cc1Cl	853 nM	–	–
COc1ccc(N2C(=O)CN(Cc3cccc(F)c3)C2=S)cc1Cl	968 nM	–	–
CC(C)NCC(O)COc1cccc2ccccc12 (stereo not given) [PROPRANOLOL]	–	–	PPB [5]: 91.7%
COc1ccc(N2C(=O)CN(Cc3ccc(F)cc3[N+](=O)[O-])C2=S)cc1OC	555 nM	> 50000 nM	–
CN(C)c1ccc(N2C(=O)CN(Cc3ccc(F)cc3C(F)(F)F)C2=S)cc1Cl	22 nM	> 50000 nM	–
O=C1CN(Cc2ccccc2)C(=S)N1c1ccccc1Cl	> 20000 nM	–	–
O=C1CN(Cc2ccccc2)C(=S)N1c1cc(Cl)ccc1F	> 10000 nM	–	–
CN(C)c1ccc(N2C(=O)CN(Cc3ccc(F)c(F)c3)C2=S)cc1Cl	13 nM	> 50000 nM	–
COc1ccc(N2C(=O)CN(Cc3ccc(F)cc3C(F)(F)F)C2=S)cc1Cl	924 nM	–	–
CN(C)c1ccc(N2C(=O)CN(Cc3ccc(F)cc3Cl)C2=S)cc1Cl	2 nM	> 50000 nM	–

SMILES	EC50 [1]	CC50 [2]	further results
COc1ccc(N2C(=O)CN(Cc3ccc(C#N)cc3)C2=S)cc1Cl	17800 nM	–	–
O=C1CN(Cc2ccccc2)C(=S)N1c1ccc(F)cc1	> 10000 nM	–	–
COc1cccc(N2C(=O)CN(Cc3ccccc3)C2=S)c1	> 10000 nM	–	–
COc1ccc(N2C(=O)CN(Cc3ccccc3)C2=S)c(OC)c1	637 nM	–	–
O=C1CN(Cc2ccccc2)C(=S)N1c1ccccc1	> 10000 nM	–	–
COc1ccc(N2C(=O)CN(Cc3ccccc3)C2=S)cc1	> 10000 nM	–	–
COc1cc(N2C(=O)CN(Cc3ccc(F)cc3)C2=S)ccc1N(C)C	7 nM	> 50000 nM	–
COc1ccc(N2C(=O)CN(Cc3ccccc3)C2=S)cc1Cl	346 nM	–	–
O=C1CN(Cc2ccccc2)C(=S)N1c1ccc(Cl)c(C(F)(F)F)c1	> 10000 nM	–	–
COc1ccc(N2C(=O)CN(Cc3ccc(F)cc3)C2=S)cc1Cl	52 nM	–	–
COc1ccc(N2C(=O)CN(Cc3ccc(F)cc3[N+](=O)[O-])C2=S)cc1Cl	350 nM	–	–
COc1ccc(N2C(=O)CN(Cc3ccc(F)c(F)c3)C2=S)cc1OC	115 nM	> 50000 nM	–
COc1ccc(N2C(=O)CN(Cc3ccccc3)C2=S)cc1N(C)C	431 nM	–	–
CN(C)c1ccc(N2C(=O)CN(Cc3ccccc3)C2=S)cc1	1500 nM	–	–
COc1ccc(N2C(=O)CN(Cc3ccc(F)cc3C(F)(F)F)C2=S)cc1OC	37 nM	> 50000 nM	–
CN(C)c1ccc(N2C(=O)CN(Cc3ccc(F)cc3[N+](=O)[O-])C2=S)cc1Cl	19 nM	> 50000 nM	–
COc1cc(N2C(=O)CN(Cc3ccc(F)cc3C(F)(F)F)C2=S)ccc1N(C)C	28 nM	> 50000 nM	–
COc1ccc(N2C(=O)CN(Cc3ccc(F)c(C#N)c3)C2=S)cc1Cl	> 20000 nM	–	–
CN(C)c1ccc(N2C(=O)CN(Cc3ccccc3)C2=S)cc1Cl	16 nM	–	–
O=C1CN(Cc2ccccc2)C(=S)N1c1cccc(Cl)c1	> 20000 nM	–	–
CN(C)c1ccc(N2C(=O)CN(Cc3ccc(F)cc3F)C2=S)cc1Cl	4 nM	> 50000 nM	–
COc1ccc(N2C(=O)CN(Cc3ccc(F)cc3OC)C2=S)cc1Cl	191 nM	–	–
